Results published in ChEMBL document CHEMBL1140237, “6-(2-Phenylethyl)nicotine: a novel nicotinic cholinergic receptor ligand” (Bioorg Med Chem Lett, 2005).
Activity calls are given as the source filed them. The rule behind the calls is not given here.

Tests used:
[1] = molecular target: T1, Neuronal acetylcholine receptor; alpha4/beta2 (Rattus norvegicus, UniProt P09483+P12390); test: Inhibition of [3H](-)-nicotine binding to rat brain (minus cerebellum) Nicotinic acetylcholine receptor alpha4-beta2; format: tissue-based
Summary of the method: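 Rat brain homogenate with cerebellum removed, labelled with [3H](-)nicotine. IC50 taken from a plot of log concentration against percent displacement, then converted to Ki. At least triplicate.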

[2] = molecular target: Neuronal acetylcholine receptor; alpha3/beta2 (Rattus norvegicus, UniProt P04757+P12390); test: Binding affinity for rat Nicotinic acetylcholine receptor alpha3-beta2; format: protein-complex assay
Summary of the method: (§1)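 Binding run by the NIMH Psychoactive Drug Screening Program under standard protocols, using cloned rat receptor preparations.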

[3] = molecular target: Neuronal acetylcholine receptor; alpha2/beta2 (Rattus norvegicus, UniProt P12389+P12390); test: Binding affinity for rat Nicotinic acetylcholine receptor alpha2-beta2; format: protein-complex assay; summary of the method: as §1
[4] = molecular target: Neuronal acetylcholine receptor; alpha3/beta4 (Rattus norvegicus, UniProt P04757+P12392); test: Binding affinity for rat Nicotinic acetylcholine receptor alpha3-beta4; format: protein-complex assay; summary of the method: as §1
Mus musculus [5] = test: Percent of maximal possible antinociceptive effect at 15 mg/kg dose; failed to produce effect; format: functional
Mus musculus [6] = test: Nicotine-like action of the compound tested in mouse in spontaneous activity assay at 15 mg/kg sc dose; NA = Not active; format: functional, organism-based; set-up: dose 15 mg/kg
Summary of the method: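 Male ICR mice (20–25 g), at least six per dose, given compound or 0.9% saline sc. Placed in individual photocell activity cages 5 min after injection. Beam interruptions counted over the next 10 min.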

Mus musculus [7] = test: Nicotine-like action of the compound tested in mouse in hypothermia assay at 15 mg/kg sc dose; NA = Not active; format: functional, organism-based; set-up: dose 15 mg/kg
Summary of the method: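 Male ICR mice (20–25 g), at least six per dose, given compound or saline sc. Rectal temperature read by thermistor probe inserted 24 mm, just before and 30 min after injection.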

[8] = molecular target: T1, Neuronal acetylcholine receptor; alpha4/beta2; test: Inhibition of [3H]epibatidine binding to rat Nicotinic acetylcholine receptor alpha4-beta2; format: protein-complex assay
[9] = molecular target: Neuronal acetylcholine receptor; alpha2/beta4 (Rattus norvegicus, UniProt P12389+P12392); test: Binding affinity for rat Nicotinic acetylcholine receptor alpha2-beta4; format: protein-complex assay; summary of the method: as §1
[10] = molecular target: Neuronal acetylcholine receptor; alpha4/beta4 (Rattus norvegicus, UniProt P09483+P12392); test: Binding affinity for rat Nicotinic acetylcholine receptor alpha4-beta4; format: protein-complex assay; summary of the method: as §1
Neuronal acetylcholine receptor; alpha4/beta4, sequence (P09483 whole entry): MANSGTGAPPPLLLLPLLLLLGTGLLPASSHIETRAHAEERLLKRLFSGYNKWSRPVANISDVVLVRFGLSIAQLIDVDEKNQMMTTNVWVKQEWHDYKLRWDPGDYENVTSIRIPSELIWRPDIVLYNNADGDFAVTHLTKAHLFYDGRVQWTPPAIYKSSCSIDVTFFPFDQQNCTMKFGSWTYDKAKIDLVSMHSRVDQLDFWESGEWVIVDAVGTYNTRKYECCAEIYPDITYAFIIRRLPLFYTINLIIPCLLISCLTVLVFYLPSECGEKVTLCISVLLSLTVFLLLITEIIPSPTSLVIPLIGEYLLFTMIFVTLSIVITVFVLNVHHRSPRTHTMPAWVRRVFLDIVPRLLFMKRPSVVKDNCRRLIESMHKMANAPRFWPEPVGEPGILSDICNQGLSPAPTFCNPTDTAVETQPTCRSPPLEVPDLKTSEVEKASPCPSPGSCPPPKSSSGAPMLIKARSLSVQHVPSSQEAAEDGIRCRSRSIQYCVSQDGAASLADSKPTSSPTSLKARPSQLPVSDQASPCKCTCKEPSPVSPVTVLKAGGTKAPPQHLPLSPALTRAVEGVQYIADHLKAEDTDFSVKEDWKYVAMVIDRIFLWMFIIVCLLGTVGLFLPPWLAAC
Neuronal acetylcholine receptor; alpha4/beta4, sequence (P12392 whole entry): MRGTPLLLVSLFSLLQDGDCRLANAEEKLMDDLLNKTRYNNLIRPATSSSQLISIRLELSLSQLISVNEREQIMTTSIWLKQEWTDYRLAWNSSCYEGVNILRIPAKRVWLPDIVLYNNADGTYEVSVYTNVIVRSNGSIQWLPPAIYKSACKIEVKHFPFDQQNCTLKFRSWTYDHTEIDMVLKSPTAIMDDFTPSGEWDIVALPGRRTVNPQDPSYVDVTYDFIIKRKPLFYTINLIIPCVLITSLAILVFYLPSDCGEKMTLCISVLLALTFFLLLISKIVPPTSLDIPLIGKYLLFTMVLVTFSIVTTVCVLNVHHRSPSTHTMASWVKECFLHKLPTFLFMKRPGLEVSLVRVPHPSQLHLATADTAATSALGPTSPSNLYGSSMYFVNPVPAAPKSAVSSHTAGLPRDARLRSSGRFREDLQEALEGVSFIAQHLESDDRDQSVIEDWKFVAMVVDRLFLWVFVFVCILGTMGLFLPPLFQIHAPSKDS

T1 sequence (P09483 whole entry): as the sequence (P09483 whole entry) above
T1 sequence (P12390 whole entry): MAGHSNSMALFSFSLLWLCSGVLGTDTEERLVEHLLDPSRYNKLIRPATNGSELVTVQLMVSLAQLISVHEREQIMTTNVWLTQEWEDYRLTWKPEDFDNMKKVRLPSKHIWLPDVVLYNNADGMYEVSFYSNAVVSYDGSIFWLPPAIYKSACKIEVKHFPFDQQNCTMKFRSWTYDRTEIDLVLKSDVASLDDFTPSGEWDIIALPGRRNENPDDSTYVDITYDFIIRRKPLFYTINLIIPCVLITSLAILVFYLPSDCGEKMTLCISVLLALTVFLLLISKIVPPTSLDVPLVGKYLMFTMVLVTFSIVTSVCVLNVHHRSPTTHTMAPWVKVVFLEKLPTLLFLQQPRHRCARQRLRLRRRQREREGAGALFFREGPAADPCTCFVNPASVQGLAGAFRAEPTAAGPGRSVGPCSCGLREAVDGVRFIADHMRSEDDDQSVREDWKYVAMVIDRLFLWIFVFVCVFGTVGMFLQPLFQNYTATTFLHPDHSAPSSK
Neuronal acetylcholine receptor; alpha2/beta4, sequence (P12389 whole entry): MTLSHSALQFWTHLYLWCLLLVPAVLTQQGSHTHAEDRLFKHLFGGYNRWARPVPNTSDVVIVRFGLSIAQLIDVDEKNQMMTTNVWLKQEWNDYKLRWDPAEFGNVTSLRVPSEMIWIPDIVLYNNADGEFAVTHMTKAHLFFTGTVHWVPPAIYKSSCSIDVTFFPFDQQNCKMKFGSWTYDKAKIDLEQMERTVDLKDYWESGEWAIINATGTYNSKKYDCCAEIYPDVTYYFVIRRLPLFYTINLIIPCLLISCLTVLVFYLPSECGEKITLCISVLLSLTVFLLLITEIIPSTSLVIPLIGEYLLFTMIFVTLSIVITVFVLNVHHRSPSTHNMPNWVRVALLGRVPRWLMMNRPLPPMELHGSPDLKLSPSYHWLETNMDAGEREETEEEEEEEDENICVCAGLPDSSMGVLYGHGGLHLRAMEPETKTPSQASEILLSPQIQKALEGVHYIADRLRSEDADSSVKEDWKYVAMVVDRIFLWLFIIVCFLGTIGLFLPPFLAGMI
Neuronal acetylcholine receptor; alpha2/beta4, sequence (P12392 whole entry): as the sequence (P12392 whole entry) above
Neuronal acetylcholine receptor; alpha2/beta2, sequence (P12389 whole entry): as the sequence (P12389 whole entry) above
Neuronal acetylcholine receptor; alpha2/beta2, sequence (P12390 whole entry): as the sequence (P12390 whole entry) above
Neuronal acetylcholine receptor; alpha3/beta2, sequence (P04757 whole entry): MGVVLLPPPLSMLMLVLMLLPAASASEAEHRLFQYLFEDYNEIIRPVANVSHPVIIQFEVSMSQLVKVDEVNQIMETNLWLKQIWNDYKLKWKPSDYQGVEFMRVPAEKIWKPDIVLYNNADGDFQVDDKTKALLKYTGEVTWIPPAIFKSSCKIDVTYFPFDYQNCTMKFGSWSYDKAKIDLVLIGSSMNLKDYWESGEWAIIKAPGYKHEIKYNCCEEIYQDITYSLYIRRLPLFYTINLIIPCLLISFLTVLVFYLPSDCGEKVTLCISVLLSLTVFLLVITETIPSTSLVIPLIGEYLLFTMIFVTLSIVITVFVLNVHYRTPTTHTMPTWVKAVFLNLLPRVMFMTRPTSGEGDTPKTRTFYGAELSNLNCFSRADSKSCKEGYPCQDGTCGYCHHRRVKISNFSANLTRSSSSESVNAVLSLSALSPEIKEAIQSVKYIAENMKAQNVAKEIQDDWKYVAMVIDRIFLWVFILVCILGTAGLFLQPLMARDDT
Neuronal acetylcholine receptor; alpha3/beta2, sequence (P12390 whole entry): as the sequence (P12390 whole entry) above
Neuronal acetylcholine receptor; alpha3/beta4, sequence (P04757 whole entry): as the sequence (P04757 whole entry) above
Neuronal acetylcholine receptor; alpha3/beta4, sequence (P12392 whole entry): as the sequence (P12392 whole entry) above

CN1CCCC1c1ccc(C(=O)O)nc1 (stereo not given)
Ki [1]: > 10 µM

CN1CCCC1c1ccc(CCCc2ccccc2)nc1 (single isomer, unassigned; (+))
Ki [1]: > 10 µM

CCCc1ccc(C2CCCN2C)cn1 (stereo not given)
Ki [1]: 0.017 µM

CCc1ccc(C2CCCN2C)cn1 (stereo not given)
Ki [1]: 0.0056 µM

CN1CCCC1c1ccc(CCCc2ccccc2)nc1 (single isomer, unassigned; (-))
Ki [1]: 0.072 µM

CN1CCCC1c1ccc(/C=C/c2ccccc2)nc1 (stereo not given)
Ki [1]: 0.35 µM

CN1CCCC1c1ccc(CCc2ccccc2)nc1 (stereo not given)
Ki [1]: 0.015 µM
Ki [2]: 2 µM
Ki [3]: 0.49 µM
Ki [4]: 4.6 µM
MPE (Mus musculus [5]): 2%
Activity (Mus musculus [6]): inactive
Activity (Mus musculus [7]): inactive
Ki [8]: 0.2 µM
Ki [9]: 1.2 µM
Ki [10]: 0.4 µM

CN1CCCC1c1ccc(CC(O)c2ccccc2)nc1 (stereo not given)
Ki [1]: 0.275 µM

CN1CCCC1c1ccc(CCc2ccc(Cl)cc2)nc1 (stereo not given)
Ki [1]: 0.04 µM

COc1ccc(CCc2ccc(C3CCCN3C)cn2)cc1 (stereo not given)
Ki [1]: 0.01 µM

CCN(C)CCc1ccc(CCc2ccccc2)nc1
Ki [1]: > 10 µM
